Experimental data gathered from unrelated publications.
Protocols differ between the studies behind these lines.
Cell line: Vero
Observed: cell growth or viability

SMILES | test | setting | IC50 [µM]
C=CCn1c(=O)n(CC(=O)Nc2ccc(-n3nc(C)cc3C)cc2)c(=O)c2cc(I)ccc21 | – | – | 43.4
COc1ccc(NC(=O)C2=C(C)NC(C)=C(C(=O)Nc3ccc(OC)cc3OC)C2c2ccco2)c(OC)c1 | MTT | – | 51.6
O=c1nc(-c2ccc(Nc3nnc(-c4ccc(Cl)cc4)c4ccccc34)cc2)cc(-c2ccc(Cl)cc2)[nH]1 | – | – | 3
CN(C)C/C=C/C(=O)Nc1cc2c(Nc3ccc(F)c(Cl)c3)ncnc2cc1O[C@H]1CCOC1 | MTT | 72 h | 110
Oc1ccccc1C1CC(c2ccc(Nc3nnc(-c4ccc(Cl)cc4)c4ccccc34)cc2)=NN1 (stereo not drawn) | – | – | 4.11
Cc1ncc(CN2CCN(Cc3ccccn3)CC2)c2cc(C(=O)c3ccc4c(c3)OCCO4)oc12 | MTT | 72 h | 50.1
COc1cc(NC(=O)C2=C(C)NC(C)=C(C(=O)Nc3cc(OC)c(Cl)cc3OC)C2c2ccc(Cl)cc2)c(OC)cc1Cl | MTT | – | 27.4
C=CC(=O)Nc1cc(Nc2nccc(-c3cn(C)c4ccccc34)n2)c(OC)cc1N(C)CCN(C)C | MTT | 72 h | 181
COc1cc(NC(=O)C2=C(C)NC(C)=C(C(=O)Nc3cc(OC)c(Cl)cc3OC)C2c2cccc(Cl)c2)c(OC)cc1Cl | MTT | – | 28.4
Cc1nnc(-c2ccc(NC(=O)Cn3c(=O)c4cc(I)ccc4n(Cc4ccccc4)c3=O)cc2)o1 | – | – | 46.1
Clc1ccc(-c2nnc(Nc3ccc(C4=NNC(c5ccccc5)C4)cc3)c3ccccc23)cc1 (stereo not drawn) | – | – | 4.75
COc1cc(NC(=O)C2=C(C)NC(C)=C(C(=O)Nc3cc(OC)c(Cl)cc3OC)C2c2ccccc2)c(OC)cc1Cl | MTT | – | 42.2
S=c1nc(-c2ccc(Nc3nnc(-c4ccc(Cl)cc4)c4ccccc34)cc2)cc(-c2ccc(Cl)cc2)[nH]1 | – | – | 3.15
CS(=O)(=O)CCNCc1ccc(-c2ccc3ncnc(Nc4ccc(OCc5cccc(F)c5)c(Cl)c4)c3c2)o1 | MTT | – | 17.5
NNC(=O)c1ccc(NC(=O)Cn2c(=O)c3cc(I)ccc3n(Cc3ccccc3)c2=O)cc1 | – | – | 52.1
OC(Cn1cncn1)(Cn1cncn1)c1ccc(F)cc1F | MTT | 24 h | 173
COc1ccc(NC(=O)C2=C(C)NC(C)=C(C(=O)Nc3cc(OC)c(Cl)cc3OC)C2c2ccc(Cl)cc2)c(OC)c1 (stereo not drawn) | MTT | – | 54
CCOC(=O)c1ccc(NC(=O)Cn2c(=O)c3cc(I)ccc3n(Cc3ccccc3)c2=O)cc1 | – | – | 49.1
